Data taken from ChEMBL document CHEMBL3612027, “Substrate-guided optimization of the syringolins yields potent proteasome inhibitors with activity against leukemia cell lines” (Bioorg Med Chem, 2015).

Tests used:
MCF7 = experiment: Cytotoxicity against human MCF7 cells assessed as cell growth at 10 uM after 48 hrs relative to control; assay type: functional; details: MCF7, 48 h, read-out: Activity
In short: (§1)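 Run at the National Cancer Institute as a single-dose screen across its 60-cell-line cancer panel. Compound was tested at 10 micromolar, and growth was expressed as a percentage of negative-control cultures.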

M14 = experiment: Cytotoxicity against human M14 cells assessed as cell growth at 10 uM after 48 hrs relative to control; assay type: functional; details: M14, 48 h, read-out: Activity; in short: as §1
Malme-3M = experiment: Cytotoxicity against human MALME-3M cells assessed as cell growth at 10 uM after 48 hrs relative to control; assay type: functional; details: read-out: Activity; in short: as §1
TK-10 = experiment: Cytotoxicity against human TK10 cells assessed as cell growth at 10 uM after 48 hrs relative to control; assay type: functional; details: TK-10, 48 h, read-out: Activity
In short: (§2)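 Submitted to the National Cancer Institute for a single-dose screen at 10 micromolar against 60 cancer cell lines. Growth is expressed relative to negative-control cultures.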

UACC-257 = experiment: Cytotoxicity against human UACC257 cells assessed as cell growth at 10 uM after 48 hrs relative to control; assay type: functional; details: UACC-257, 48 h, read-out: Activity; in short: as §2
MDA-MB-468 = experiment: Cytotoxicity against human MDA-MB-468 cells assessed as cell growth at 10 uM after 48 hrs relative to control; assay type: functional; details: MDA-MB-468, 48 h, read-out: Activity; in short: as §1
[1] = Cytotoxicity against human RPMI-8226 cells after 48 hrs; assay type: functional; details: RPMI-8226, 48 h
BT-549 = experiment: Cytotoxicity against human BT549 cells assessed as cell growth at 10 uM after 48 hrs relative to control; assay type: functional; details: BT-549, 48 h, read-out: Activity; in short: as §1
NCI-H322M = experiment: Cytotoxicity against human NCI-H322M cells assessed as cell growth at 10 uM after 48 hrs relative to control; assay type: functional; details: read-out: Activity; in short: as §1
CCRF-CEM = experiment: Cytotoxicity against human CCRF-CEM cells assessed as cell growth at 10 uM after 48 hrs relative to control; assay type: functional; details: read-out: Activity; in short: as §1
SNB-75 = experiment: Cytotoxicity against human SNB75 cells assessed as cell growth at 10 uM after 48 hrs relative to control; assay type: functional; details: SNB-75, 48 h, read-out: Activity; in short: as §2
K562 = experiment: Cytotoxicity against human K562 cells after 48 hrs; assay type: functional; details: K562, 48 h
COLO 205 = experiment: Cytotoxicity against human COLO205 cells assessed as cell growth at 10 uM after 48 hrs relative to control; assay type: functional; details: COLO 205, 48 h, read-out: Activity; in short: as §1
U-251 = experiment: Cytotoxicity against human U251 cells assessed as cell growth at 10 uM after 48 hrs relative to control; assay type: functional; details: U-251, 48 h, read-out: Activity; in short: as §2
CAKI-1 = experiment: Cytotoxicity against human Caki1 cells assessed as cell growth at 10 uM after 48 hrs relative to control; assay type: functional; details: CAKI-1, 48 h, read-out: Activity; in short: as §1
SW-620 = experiment: Cytotoxicity against human SW620 cells assessed as cell growth at 10 uM after 48 hrs relative to control; assay type: functional; details: SW-620, 48 h, read-out: Activity; in short: as §2
OVCAR-8 = experiment: Cytotoxicity against human OVCAR8 cells assessed as cell growth at 10 uM after 48 hrs relative to control; assay type: functional; details: OVCAR-8, 48 h, read-out: Activity; in short: as §1
SF-539 = experiment: Cytotoxicity against human SF539 cells assessed as cell growth at 10 uM after 48 hrs relative to control; assay type: functional; details: SF-539, 48 h, read-out: Activity; in short: as §1
HL-60 = experiment: Cytotoxicity against human HL60 cells after 48 hrs; assay type: functional; details: HL-60, 48 h
MDA-MB-435 = experiment: Cytotoxicity against human MDA-MB-435 cells assessed as cell growth at 10 uM after 48 hrs relative to control; assay type: functional; details: MDA-MB-435, 48 h, read-out: Activity; in short: as §1
MOLT-4 [2] = experiment: Cytotoxicity against human MOLT4 cells assessed as cell growth at 10 uM after 48 hrs relative to control; assay type: functional; details: MOLT-4, 48 h, read-out: Activity; in short: as §1
NCI-H522 = experiment: Cytotoxicity against human NCI-H522 cells assessed as cell growth at 10 uM after 48 hrs relative to control; assay type: functional; details: NCI-H522, 48 h, read-out: Activity; in short: as §1
NCI-H226 = experiment: Cytotoxicity against human NCI-H226 cells assessed as cell growth at 10 uM after 48 hrs relative to control; assay type: functional; details: NCI-H226, 48 h, read-out: Activity; in short: as §1
KM12 = experiment: Cytotoxicity against human KM12 cells assessed as cell growth at 10 uM after 48 hrs relative to control; assay type: functional; details: KM12, 48 h, read-out: Activity; in short: as §1
RPMI-8226 = experiment: Cytotoxicity against human RPMI8226 cells assessed as cell growth at 10 uM after 48 hrs relative to control; assay type: functional; details: RPMI-8226, 48 h, read-out: Activity; in short: as §1
PC-3 = experiment: Cytotoxicity against human PC3 cells assessed as cell growth at 10 uM after 48 hrs relative to control; assay type: functional; details: PC-3, 48 h, read-out: Activity; in short: as §1
HCT-15 = experiment: Cytotoxicity against human HCT15 cells assessed as cell growth at 10 uM after 48 hrs relative to control; assay type: functional; details: HCT-15, 48 h, read-out: Activity; in short: as §1
MOLT-4 [3] = experiment: Cytotoxicity against human MOLT4 cells after 48 hrs; assay type: functional; details: MOLT-4, 48 h
SF-295 = experiment: Cytotoxicity against human SF295 cells assessed as cell growth at 10 uM after 48 hrs relative to control; assay type: functional; details: SF-295, 48 h, read-out: Activity; in short: as §1
HCC 2998 = experiment: Cytotoxicity against human HCC2998 cells assessed as cell growth at 10 uM after 48 hrs relative to control; assay type: functional; details: HCC 2998, 48 h, read-out: Activity; in short: as §1
ACHN = experiment: Cytotoxicity against human ACHN cells assessed as cell growth at 10 uM after 48 hrs relative to control; assay type: functional; details: read-out: Activity; in short: as §1
[4] = molecular target: T1, Proteasome Macropain subunit MB1 (Homo sapiens, UniProt P28074); experiment: Inhibition of human 20S proteasome beta5 subunit using Suc-LLVY-AMC as substrate by fluorescence assay
T1 sequence (P28074 whole entry): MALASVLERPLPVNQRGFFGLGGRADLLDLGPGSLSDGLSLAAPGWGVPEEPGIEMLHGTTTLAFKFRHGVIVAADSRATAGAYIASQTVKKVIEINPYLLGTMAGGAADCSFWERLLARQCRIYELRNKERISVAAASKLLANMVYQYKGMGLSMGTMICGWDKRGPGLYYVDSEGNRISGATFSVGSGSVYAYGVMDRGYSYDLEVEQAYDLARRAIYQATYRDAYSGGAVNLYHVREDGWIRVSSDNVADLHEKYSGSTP

NCI/ADR-RES = experiment: Cytotoxicity against human NCI/ADR-RES cells assessed as cell growth at 10 uM after 48 hrs relative to control; assay type: functional; details: read-out: Activity; in short: as §1
HOP-62 = experiment: Cytotoxicity against human HOP62 cells assessed as cell growth at 10 uM after 48 hrs relative to control; assay type: functional; details: HOP-62, 48 h, read-out: Activity; in short: as §1
A549 = experiment: Cytotoxicity against human A549 cells assessed as cell growth at 10 uM after 48 hrs relative to control; assay type: functional; details: A549, 48 h, read-out: Activity; in short: as §1

COC(=O)[C@@H](NC(=O)N[C@@H](Cc1ccccc1)C(=O)N[C@H]1CCCCNC(=O)/C=C/[C@H](Cc2c[nH]c3ccccc23)NC1=O)C(C)C
growth at 10 µM (MCF7): 40.3%
growth at 10 µM (M14): 101%
growth at 10 µM (Malme-3M): 94%
growth at 10 µM (TK-10): 101%
growth at 10 µM (UACC-257): 87.1%
growth at 10 µM (MDA-MB-468): 18%
GI50 [1]: 343 nM
growth at 10 µM (BT-549): 26.6%
growth at 10 µM (NCI-H322M): 99.4%
growth at 10 µM (CCRF-CEM): 58.2%
growth at 10 µM (SNB-75): 33%
GI50 (K562): 2940 nM
growth at 10 µM (COLO 205): 94%
growth at 10 µM (U-251): 63.9%
growth at 10 µM (CAKI-1): 106%
growth at 10 µM (SW-620): 87.7%
growth at 10 µM (OVCAR-8): 98.9%
growth at 10 µM (SF-539): 17.5%
GI50 (HL-60): 1290 nM
growth at 10 µM (MDA-MB-435): 1.21%
growth at 10 µM (MOLT-4 [2]): 13.9%
growth at 10 µM (NCI-H522): -0.14%
growth at 10 µM (NCI-H226): 65.7%
growth at 10 µM (KM12): 94.6%
growth at 10 µM (RPMI-8226): 21.2%
growth at 10 µM (PC-3): 103%
growth at 10 µM (HCT-15): 110%
GI50 (MOLT-4 [3]): 599 nM
growth at 10 µM (SF-295): 99.7%
growth at 10 µM (HCC 2998): 91.8%
growth at 10 µM (ACHN): 101%
Ki [4]: 385 nM
growth at 10 µM (NCI/ADR-RES): 99.1%
growth at 10 µM (HOP-62): 113%
growth at 10 µM (A549): 95.5%

COC(=O)[C@@H](NC(=O)N[C@@H](Cc1ccccc1)C(=O)N[C@H]1CCCCNC(=O)/C=C/[C@H](C(C)C)NC1=O)C(C)C
growth at 10 µM (MCF7): 43.8%
growth at 10 µM (M14): 86.6%
growth at 10 µM (Malme-3M): 77%
growth at 10 µM (TK-10): 93.6%
growth at 10 µM (UACC-257): 58.5%
growth at 10 µM (MDA-MB-468): 31.2%
growth at 10 µM (BT-549): 29.6%
growth at 10 µM (NCI-H322M): 94.2%
growth at 10 µM (CCRF-CEM): 55.1%
growth at 10 µM (SNB-75): -27.8%
growth at 10 µM (COLO 205): 78.5%
growth at 10 µM (U-251): 17.4%
growth at 10 µM (CAKI-1): 98.3%
growth at 10 µM (SW-620): 38.5%
growth at 10 µM (OVCAR-8): 92.3%
growth at 10 µM (SF-539): 5.04%
growth at 10 µM (MDA-MB-435): -59.9%
growth at 10 µM (MOLT-4 [2]): 49.2%
growth at 10 µM (NCI-H522): -43.8%
growth at 10 µM (NCI-H226): 54.7%
growth at 10 µM (KM12): 30.5%
growth at 10 µM (RPMI-8226): 23.1%
growth at 10 µM (PC-3): 75%
growth at 10 µM (HCT-15): 94.2%
growth at 10 µM (SF-295): 101%
growth at 10 µM (HCC 2998): 52.8%
growth at 10 µM (ACHN): 102%
Ki [4]: 950 nM
growth at 10 µM (NCI/ADR-RES): 105%
growth at 10 µM (HOP-62): 84.4%
growth at 10 µM (A549): 77.4%
